# Screening results as filed in PubChem BioAssay.
# Apaf-1 inh – inhibitors of human Apaf-1 apoptosome, primary screen, biochemical, DEVD-Rh110 fluorescence, uHTS; 330,000 compounds, 0.71% hits; reconstituted apoptosome caspase-3 activity; Apoptotic protease-activating factor 1 (Homo sapiens), O14727; inhibition, % at 20 µM; active = inhibition of at least 40% at 20 µM;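 also: plate controls were DMSO wells for no effect and DEVD-CHO caspase inhibitor wells for full effect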
#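 detection = Rh110 fluorescence intensity | test system = biochemical Apaf-1 apoptosome reconstitution | also added = cytochrome c and DEVD-Rh110 substrate | schedule = 30 min plus 50 min, RT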
# UBC13 polyUb – UBC13 polyubiquitin chain formation inhibitors, primary screen, biochemical, TR-FRET, uHTS; Ubiquitin-conjugating enzyme E2 N (Homo sapiens), P61088; inhibition, % at 20 µM; 330,000 compounds, 0.47% hits; in the data active = inhibition above about 45%, passing the limit was not always enough
# Target sequence (P61088 whole entry, looked up): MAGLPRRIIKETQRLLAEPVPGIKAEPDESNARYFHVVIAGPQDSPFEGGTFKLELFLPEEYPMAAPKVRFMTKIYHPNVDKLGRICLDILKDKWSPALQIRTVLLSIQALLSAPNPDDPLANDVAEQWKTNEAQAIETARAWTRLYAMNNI
# SUMO HTRF inh – inhibitors of in vitro SUMOylation cascade, primary screen, biochemical, HTRF, uHTS. HTRF SUMOylation assay, SAE1/SAE2 + UBC9. inhibition, % at 35 µM. SUMO-conjugating enzyme UBC9 (Homo sapiens), P63279. 290,000 compounds, 0.36% hits. AID 2006, 2009; in the data active = inhibition above about 50%, passing the limit was not always enough
# Target sequence (P63279 whole entry, looked up): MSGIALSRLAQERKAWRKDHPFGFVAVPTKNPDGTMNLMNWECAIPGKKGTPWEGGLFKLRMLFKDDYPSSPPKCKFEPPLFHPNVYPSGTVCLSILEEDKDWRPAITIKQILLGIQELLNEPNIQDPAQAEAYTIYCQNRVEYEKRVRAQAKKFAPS
# PAD4 inh – human PAD4 inhibitors, primary screen, biochemical, fluorescence polarization, 1536-well format. recombinant PAD4, RCA probe fluorescence polarization. 330,000 compounds, 0.41% hits. Protein-arginine deiminase type-4 (Homo sapiens), Q9UM07. inhibition, % at 6.36 µM;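 active = percent inhibition above a cutoff equal to the mean of all tested compounds plus 3 SD, cut at about 15% in these data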;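 also: 0% = PAD4 with RCA probe and DMSO and 100% = probe without PAD4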
# Rin1-Abl PPI inh – inhibitors of Rin1-Abl protein binding, primary screen, biochemical, TR-FRET; Tyrosine-protein kinase ABL1 (Homo sapiens) + Ras and Rab interactor 1 (Homo sapiens), …; 360,000 compounds, 0.4% hits; inhibition, % at 7.35 µM; in the data active = inhibition above about 5%, passing the limit was not always enough
# GSTO1 counter – inhibitors of recombinant GSTO1, primary screen, counter-screen for RBBP9 inhibitor project, biochemical, fluorescence polarization. Glutathione S-transferase omega-1 (Homo sapiens), P78417. activity-based probe fluorescence polarization. inhibition, % at 5.96 µM. 300,000 compounds, 1.1% hits;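 active = inhibition above the campaign mean inhibition plus 3 SD, cut at about 35% in these data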;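 also: 0% = GSTO1-1 with DMSO and 100% = wells lacking GSTO1-1 enzyme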
# Target sequence (P78417 whole entry, looked up): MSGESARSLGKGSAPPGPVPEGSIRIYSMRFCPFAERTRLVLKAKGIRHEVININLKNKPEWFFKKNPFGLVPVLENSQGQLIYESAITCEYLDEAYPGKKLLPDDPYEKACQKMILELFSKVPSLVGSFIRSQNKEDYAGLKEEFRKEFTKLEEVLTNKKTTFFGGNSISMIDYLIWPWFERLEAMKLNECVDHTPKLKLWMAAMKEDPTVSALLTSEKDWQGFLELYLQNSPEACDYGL
# Casp3 counter – CASP3 inhibitor validation, counterassay for project on UBE2N polyubiquitination blockers, biochemical, one dose; shares compounds with UBC13 polyUb; Recombinant caspase-3, Caspase-Glo 3/7 luminescence, 60 min; inhibition, % at 20 µM; 1,400 compounds, 4% hits; AID 488856, 2010;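 active = mean inhibition across replicates above about 26%, limit read from the data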;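 also: plate controls were DMSO with caspase-3 for no effect and DMSO wells lacking enzyme for full effect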
# UBC13 confirm – UBC13 polyubiquitination inhibitors, single-point retest, confirmation, biochemical, TR-FRET, single concentration | shares compounds with UBC13 polyUb | inhibition, % at 10 µM | 1,400 compounds, 68% hits | AID 488859, 2010; in the data active = inhibition above about 45%
# Apaf-1 inh conf – Apaf-1 inhibitors, single-dose retest, confirmation, biochemical, fluorescence, DEVD-Rh110, 20 µM. inhibition, % at 20 µM. 1,800 compounds, 25% hits. reconstituted apoptosome, caspase-3 DEVD-Rh110 fluorescence. AID 504614, 2011. shares compounds with Apaf-1 inh;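 active = mean inhibition of at least 40% at 20 µM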;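 also: plate controls were DMSO wells for no effect and DEVD-CHO caspase inhibitor control wells for full effect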
# Rh110 quench – Rh110 fluorescence interference by putative Apaf-1 inhibitors, confirmation, artefact control for Apaf-1 inhibitor project, biochemical, 20 µM | 1,800 tested, under 10 active | activation (fluorescence interference), % at 20 µM | shares compounds with Apaf-1 inh | AID 504615, 2011 | quenched caspase reaction;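 active = signal rise of 40% or more at 20 µM, treated as a fluorescence artifact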
# Fluor interf inh – fluorescence interference of Apaf-1 inhibitor hits, dose response, artefact control for Apaf-1 inhibitor project. shares compounds with Apaf-1 inh. fluorescence interference counterscreen, Apaf-1 assay format. IC50, µM. 460 tested, under 10 active; call rule not given here
# * = called active by the depositor; . = not tested or not shown. Hits are enriched below; roughly 2.2% of the tested compounds scored in any of these assays.
SMILES,Apaf-1 inh,UBC13 polyUb,SUMO HTRF inh,PAD4 inh,Rin1-Abl PPI inh,GSTO1 counter,Casp3 counter,UBC13 confirm,Apaf-1 inh conf,Rh110 quench,others
Cn1c(CC(=O)NNC(=O)c2ccc(F)cc2Cl)nc2ccccc21,-3,0,.,2,-2,.,.,.,.,.,
CCN(CC)S(=O)(=O)c1ccc(Cl)c(C(=O)NNC(=O)c2csc(N3CCOCC3)n2)c1,.,.,.,.,5,.,.,.,.,.,
CC(C)[C@H](CN1CCC[C@H]1CN1C(N)=NC[C@H]1C(C)C)N1C[C@@H](Cc2ccccc2)N(CCCC2CCCC2)C1=N,63*,70*,.,-2,0,.,1,69*,6,0,
CCN(Cc1ccccc1)S(=O)(=O)c1ccc(C(=O)N(CCCN(C)C)c2nc3cc(C)cc(C)c3s2)cc1,42*,74*,.,-2,3,1,-3,109*,20,6,
COC(=O)C1=C(C)N(Cc2ccccc2)C(=NCc2cc(OC)c(OC)c(OC)c2)N[C@H]1CCc1ccccc1,48*,47*,.,2,1,.,4,39,14,5,
COc1cc(C)c(Cl)cc1S(=O)(=O)n1cnc(C)c1,4,4,15,-2,-2,-1,.,.,.,.,
COc1ccc(-c2ccc(CN3C(C(C)C)C(=O)N(Cc4cn(Cc5ccco5)nn4)CCS3(=O)=O)cc2)cn1 (configuration not stated),.,.,.,.,-2,.,.,.,.,.,
CCCNC(=O)C1(C)CCCN(C(=O)c2ccc(F)c(Cl)c2)C1 (configuration not stated),.,.,.,.,0,.,.,.,.,.,
COc1ccc2c(c1)Sc1ccccc1N2CCN(C)C,13,0,-11,-2,-1,12,.,.,.,.,
NC(Cc1ccc(Cl)cc1)c1csc(NC(=O)NCCc2ccccc2)n1 (configuration not stated),.,.,.,.,6,.,.,.,.,.,
OCCCNc1ncnc2c1ncn2[C@H]1CN(Cc2ccco2)C[C@@H](CO)O1,.,.,.,.,-4,.,.,.,.,.,
CCC[C@@H](CN1CCC[C@H]1CN1C(N)=NC[C@H]1CC(C)C)N1C[C@@H]([C@H](C)CC)N(CCc2ccc(Cl)c(Cl)c2)C1=N,64*,82*,.,3,3,.,-4,80*,14,5,
CC1(C(=O)NS(=O)(=O)c2cccs2)CCN1C(=O)C1CC1 (configuration not stated),.,.,.,.,-2,.,.,.,.,.,
CCOc1cc(/C=C/C(=O)Nc2ccc(C(=O)NCCN(CC)CC)cc2)ccc1OCC(C)C,47*,78*,8,2,-2,-17,-2,96*,40,21,
COc1ccc(S(=O)(=O)N(C)C[C@H]2Oc3c(NC(=O)C4CCCCC4)cccc3C(=O)N([C@H](C)CO)C[C@@H]2C)cc1,13,-4,.,-1,4,.,.,.,.,.,
Cc1ccc(NC(=O)CN(C)C(=O)c2ccc3[nH]c4c(c3c2)CC(C)CC4)cc1 (configuration not stated),59*,66*,.,-3,1,.,-2,48*,45*,4,Fluor interf inh=>100
COc1ccc(CN(C)C(=O)Cc2ccc(OC)c(S(=O)(=O)N3CCOCC3)c2)cc1OC,60*,101*,.,-2,1,.,-3,109*,34,-2,
Cc1c(C(=O)Nc2ccc(S(=O)(=O)N(C)C3CCN(C)CC3)cc2)oc2ccccc12,53*,56*,.,-3,-3,.,-2,34,21,2,
c1ccc(CNc2c(C3CCNCC3)nc3scc(-c4ccccc4)n23)cc1,.,.,.,.,5,.,.,.,.,.,
C#CCOCCOCCOCCNc1nc(N2CCN(C(=O)[C@H](CCCCN)n3cc([C@@H](N)C(C)CC)nn3)CC2)nc(N2CCN(C(=O)[C@H](Cc3cc4ccccc4[nH]3)n3cc([C@@H](N)C(C)CC)nn3)CC2)n1 (some centres not stated),53*,111*,.,-3,0,.,-2,114*,4,-7,
CC(=O)Nc1sc2c(c1C#N)CCN(Cc1ccccc1)C2,3,3,1,-2,-3,9,.,.,.,.,
Nc1nnc(SCC(=O)OCC(=O)Nc2ccccc2)s1,-10,10,19,-3,0,0,.,.,.,.,
